Test [1] has as its target Prothrombin (Homo sapiens) (UniProt P00734). Kind of test: Inhibition of thrombin (unknown origin) using Boc-Val-Pro-Arg-AMC as substrate at 25 uM preincubated with protein for 15 mins followed by substrate addition measured for 10 mins by continuous fluorimetric assay relative to control.
The test system of another test is West Nile virus. Kind of test: Inhibition of West Nile virus NS2B-NS3 protease using 2-Abz-Gly-Leu-Lys-Arg-Gly-Gly-[…]-Tyr-NH2 as substrate at 50 uM preincubated with protein for 15 mins followed by substrate addition measured for 15 mins by FRET assay. A digest of the protocol:
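Linked WNV NS2B-NS3 protease (150 nM) was preincubated 15 min with inhibitor (50 μM final) in 50 mM Tris-HCl pH 9, 10% ethylene glycol, 0.0016% Brij 58. […] Percent inhibition was taken from the slope relative to the no-inhibitor control, in triplicate.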

A short description of test [2]: Inhibition of Dengue virus serotype-2 NS2B-NS3 protease using 2-Abz-Nle-Lys-Arg-Arg-Ser-(3-NO2)-Tyr-NH2 as substrate preincubated with protein for 15 mins followed by substrate addition measured for 15 mins by FRET assay. On the set-up: species or system dengue virus type 2. In a few lines: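 DENV-2 NS2B-NS3 linked construct at 30 nM (15 nM in some cases), same pH 9 Tris buffer, 15 min preincubation and FRET read-out. Eight inhibitor concentrations spanned 0–1, 0–2, 0–6 or 0–50 μM, with substrate at 50 μM. IC50 was fitted from triplicates.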

A short description of test [3]: Inhibition of West Nile virus NS2B-NS3 protease using 2-Abz-Gly-Leu-Lys-Arg-Gly-Gly-[…]-Tyr-NH2 as substrate preincubated with protein for 15 mins followed by substrate addition measured for 15 mins by FRET assay. A digest of the protocol: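 WNV NS2B-NS3 linked construct at 75 nM (40 nM in one case) in pH 9 Tris buffer, preincubated 15 min with eight inhibitor concentrations (ranges 0–1 up to 0–50 μM). Substrate was 50 μM, with FRET readout over 15 min. IC50 was fitted from triplicates.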

pIC50: −log10 of the molar value. A value given as a limit tells only on which side of the number the result lay.

A word on the inhibition: it is the drop in the measured response relative to a control, in per cent. In general, pIC50 refers to the negative decadic logarithm of the IC50, by convention in mol/L.

`N=C(N)NCCC[C@H](NC(=O)c1cc2ccsc2s1)C(=O)N[C@@H](CCCCN)C(=O)N[C@@H](C(N)=O)c1ccc(OCc2ccccc2)cc1`: the inhibition was < 30% in test [1] and 96.6% in the test on West Nile virus. This compound had a pIC50 in test [2] of 6.30.

On to `N=C(N)NCCC[C@H](NC(=O)c1cccc(F)c1)C(=O)N[C@@H](CCCCN)C(=O)N[C@@H](C(N)=O)c1ccc(OCc2ccccc2)cc1`, for which the values for the inhibition (in test [1]; in the test on West Nile virus) were < 30% and 95.5%, respectively. The pIC50 in test [2] is 6.33.

Turning to `CC(C)(C)c1ccc(COc2ccc([C@@H](NC(=O)[C@H](CCCCN)NC(=O)[C@H](CCCNC(=N)N)NC(=O)c3ccccc3)C(N)=O)cc2)cc1`, the values for the inhibition (in test [1]; with West Nile virus) were < 30% and 85.6%, respectively. For the same compound, in test [2], the negative-log IC50 (pIC50) is 6.76.

For the compound `N=C(N)NCCC[C@H](NC(=O)c1ccc(-c2ccccc2)s1)C(=O)N[C@@H](CCCCN)C(=O)N[C@@H](C(N)=O)c1ccc(OCc2ccccc2)cc1`, the results for the inhibition (in test [1]; in the test with West Nile virus) were < 30% and 100%, respectively. For the same compound, the pIC50 in test [3] is 6.44; in test [2], 6.46.

On to `N=C(N)NCCC[C@H](NC(=O)c1ccccc1)C(=O)N[C@@H](CCCCN)C(=O)N[C@@H](C(N)=O)c1ccc(OCc2c(Cl)cccc2Cl)cc1`, for which the inhibition in test [1] is < 30%; in the test on West Nile virus, 101%. The negative-log IC50 (pIC50) was 6.31 in test [3] and 6.82 in test [2].

Turning to `N=C(N)NCCC[C@H](NC(=O)c1nccs1)C(=O)N[C@@H](CCCCN)C(=O)N[C@@H](C(N)=O)c1ccc(OCc2ccccc2)cc1`, the figures for the inhibition (in test [1]; in the test on West Nile virus) were < 30% and 98.8%, respectively. The pIC50 was 6.80 in test [3] and 7.00 in test [2].

As to `N=C(N)NCCC[C@H](NC(=O)/C=C/c1ccccc1)C(=O)N[C@@H](CCCCN)C(=O)N[C@@H](C(N)=O)c1ccc(OCc2ccccc2)cc1`, the inhibition in test [1] was < 30%; in the test on West Nile virus it was 99.7%. Also, the results for the pIC50 in test [3] and in test [2] were 6.25 and 6.49, respectively.

For `N=C(N)NCCC[C@H](NC(=O)c1ccc(-c2cccs2)s1)C(=O)N[C@@H](CCCCN)C(=O)N[C@@H](C(N)=O)c1ccc(OCc2ccccc2)cc1`, the inhibition in test [1] was < 30%; in the test on West Nile virus it was 100%. Further, the pIC50 is 6.37 in test [3] and 6.43 in test [2].

As to `N=C(N)NCCC[C@H](NC(=O)c1cscn1)C(=O)N[C@@H](CCCCN)C(=O)N[C@@H](C(N)=O)c1ccc(OCc2ccccc2)cc1`, the inhibition in test [1] is < 30%; in the test on West Nile virus, 100%. Further, the pIC50 in test [3] is 6.46; in test [2], 6.76.

For the compound `N=C(N)NCCC[C@H](NC(=O)c1sccc1Cl)C(=O)N[C@@H](CCCCN)C(=O)N[C@@H](C(N)=O)c1ccc(OCc2ccccc2)cc1`, the inhibition in test [1] is < 30%; in the test with West Nile virus it was 95.2%. In addition, the pIC50 in test [2] is 6.71.

For the compound `N=C(N)NCCC[C@H](NC(=O)c1ccccc1)C(=O)N[C@@H](CCCCN)C(=O)N[C@@H](C(N)=O)c1ccc(OCc2ccc(C(F)(F)F)cc2)cc1`, the inhibition in test [1] is < 30%; in the test with West Nile virus it was 99.7%. For the same compound, the pIC50 in test [3] is 6.65; in test [2] it was 7.16.

With `N=C(N)NCCC[C@H](NC(=O)/C=C/c1ccc(Cl)cc1)C(=O)N[C@@H](CCCCN)C(=O)N[C@@H](C(N)=O)c1ccc(OCc2ccccc2)cc1`, the values for the inhibition (in test [1]; in the test with West Nile virus) were < 30% and 99.4%, respectively. The results for the pIC50 in test [3] and in test [2] were 6.43 and 6.14, respectively.

`N=C(N)NCCC[C@H](NC(=O)c1ccc(C=O)cc1)C(=O)N[C@@H](CCCCN)C(=O)N[C@@H](C(N)=O)c1ccc(OCc2ccccc2)cc1`: the values for the inhibition (in test [1]; with West Nile virus) were < 30% and 83%, respectively. Also, the pIC50 in test [2] was 6.63.

In the case of `N=C(N)NCCC[C@H](NC(=O)c1ccccc1)C(=O)N[C@@H](CCCCN)C(=O)N[C@@H](C(N)=O)c1ccc(OCc2ccccc2Cl)cc1`, the results for the inhibition (in test [1]; with West Nile virus) were < 30% and 98.1%, respectively. Moreover, the pIC50 in test [3] was 6.39; in test [2] it was 6.49.

Consider `N=C(N)NCCC[C@H](NC(=O)CCc1ccccc1)C(=O)N[C@@H](CCCCN)C(=O)N[C@@H](C(N)=O)c1ccc(OCc2ccccc2)cc1`, for which the inhibition in test [1] was < 30%; with West Nile virus, 87.4%. The compound also had a pIC50 in test [2] of 6.04.

Consider `COc1cccc(COc2ccc([C@@H](NC(=O)[C@H](CCCCN)NC(=O)[C@H](CCCNC(=N)N)NC(=O)c3ccccc3)C(N)=O)cc2)c1`, for which the inhibition in test [1] is < 30%; in the test with West Nile virus it was 99%. Moreover, the pIC50 in test [3] is 6.09; in test [2] it was 6.83.

As for `N=C(N)NCCC[C@H](NC(=O)c1ccccc1)C(=O)N[C@@H](CCCCN)C(=O)N[C@@H](C(N)=O)c1ccc(OCc2ccc(OC(F)(F)F)cc2)cc1`, the inhibition was < 30% in test [1] and 97.1% with West Nile virus. Besides, the negative-log IC50 (pIC50) in test [2] was 6.74.

As to `Cc1ccc(C(=O)N[C@@H](CCCNC(=N)N)C(=O)N[C@@H](CCCCN)C(=O)N[C@@H](C(N)=O)c2ccc(OCc3ccccc3)cc2)s1`, the inhibition in test [1] was < 30%; with West Nile virus, 92.6%. This compound had a pIC50 in test [2] of 6.44.

Take `N=C(N)NCCC[C@H](NC(=O)c1ccccc1)C(=O)N[C@@H](CCCCN)C(=O)N[C@@H](C(N)=O)c1ccc(OCc2ccc3ccccc3c2)cc1`: the inhibition in test [1] was < 30%; in the test on West Nile virus, 92.6%. The pIC50 in test [2] was 6.72.

For the compound `N=C(N)NCCC[C@H](NC(=O)C1CCCCC1)C(=O)N[C@@H](CCCCN)C(=O)N[C@@H](C(N)=O)c1ccc(OCc2ccccc2)cc1`, the inhibition in test [1] is < 30%; in the test on West Nile virus it was 95.7%. In test [2], the pIC50 is 6.11.

As for `N=C(N)NCCC[C@H](NC(=O)c1cc2sccc2s1)C(=O)N[C@@H](CCCCN)C(=O)N[C@@H](C(N)=O)c1ccc(OCc2ccccc2)cc1`, the inhibition is < 30% in test [1] and 92.5% in the test on West Nile virus. The compound further gave a pIC50 in test [2] of 6.40.

Consider `N=C(N)NCCC[C@H](NC(=O)c1cccnc1)C(=O)N[C@@H](CCCCN)C(=O)N[C@@H](C(N)=O)c1ccc(OCc2ccccc2)cc1`, for which the inhibition is < 30% in test [1] and 96.4% in the test with West Nile virus. The pIC50 in test [2] is 6.58.

For the compound `N=C(N)NCCC[C@H](NC(=O)c1ccccc1)C(=O)N[C@@H](CCCCN)C(=O)N[C@@H](C(N)=O)c1ccc(OCc2ccc(N)cc2)cc1`, the inhibition in test [1] was < 30%; with West Nile virus, 85.1%. The same compound showed a pIC50 in test [2] of 5.70.

Take `N=C(N)NCCC[C@H](NC(=O)c1cncs1)C(=O)N[C@@H](CCCCN)C(=O)N[C@@H](C(N)=O)c1ccc(OCc2ccccc2)cc1`: the results for the inhibition (in test [1]; in the test with West Nile virus) were < 30% and 97.4%, respectively. This compound showed a pIC50 in test [2] of 6.52.

With `CC(=O)c1ccc(C(=O)N[C@@H](CCCNC(=N)N)C(=O)N[C@@H](CCCCN)C(=O)N[C@@H](C(N)=O)c2ccc(OCc3ccccc3)cc2)cc1`, the inhibition in test [1] was < 30%; in the test with West Nile virus, 84.6%. Moreover, in test [2], the pIC50 is 5.98.

In the case of `N=C(N)NCCC[C@H](NC(=O)c1sccc1-n1cccc1)C(=O)N[C@@H](CCCCN)C(=O)N[C@@H](C(N)=O)c1ccc(OCc2ccccc2)cc1`, the values for the inhibition (in test [1]; with West Nile virus) were < 30% and 94.3%, respectively. This compound also had a pIC50 in test [2] of 6.49.

As to `N=C(N)NCCC[C@H](NC(=O)c1scc2c1OCCO2)C(=O)N[C@@H](CCCCN)C(=O)N[C@@H](C(N)=O)c1ccc(OCc2ccccc2)cc1`, the results for the inhibition (in test [1]; with West Nile virus) were < 30% and 96.2%, respectively. Besides, the pIC50 in test [2] was 6.71.

On to `N=C(N)NCCC[C@H](NC(=O)c1ccc(F)cc1)C(=O)N[C@@H](CCCCN)C(=O)N[C@@H](C(N)=O)c1ccc(OCc2ccccc2)cc1`, for which the figures for the inhibition (in test [1]; in the test on West Nile virus) were < 30% and 92.9%, respectively. This compound also had a pIC50 in test [2] of 6.19.

Consider `N=C(N)NCCC[C@H](NC(=O)c1ccccc1)C(=O)N[C@@H](CCCCN)C(=O)N[C@@H](C(N)=O)c1ccc(OCc2ccccc2C(F)(F)F)cc1`, for which the inhibition was < 30% in test [1] and 97% in the test with West Nile virus. The compound also showed a pIC50 in test [2] of 6.74.

With `N=C(N)NCCC[C@H](NC(=O)C1CCCC1)C(=O)N[C@@H](CCCCN)C(=O)N[C@@H](C(N)=O)c1ccc(OCc2ccccc2)cc1`, the inhibition in test [1] was < 30%; in the test on West Nile virus, 96.3%. The pIC50 in test [2] is 6.15.

For `Cc1cccc(COc2ccc([C@@H](NC(=O)[C@H](CCCCN)NC(=O)[C@H](CCCNC(=N)N)NC(=O)c3ccccc3)C(N)=O)cc2)c1`, the inhibition in test [1] is < 30%; with West Nile virus it was 85.2%. This compound also had a pIC50 in test [2] of 6.51.

For `N=C(N)NCCC[C@H](NC(=O)c1cccc(C=O)c1)C(=O)N[C@@H](CCCCN)C(=O)N[C@@H](C(N)=O)c1ccc(OCc2ccccc2)cc1`, the inhibition is < 30% in test [1] and 97.4% in the test on West Nile virus. Further, the pIC50 in test [2] is 6.79.

Turning to `N=C(N)NCCC[C@H](NC(=O)c1ccccc1)C(=O)N[C@@H](CCCCN)C(=O)N[C@@H](C(N)=O)c1ccc(OCc2ccccc2Br)cc1`, the inhibition in test [1] was < 30%; in the test with West Nile virus, 96.7%. Moreover, the pIC50 in test [2] was 6.44.

The record behind these values is ChEMBL document CHEMBL3739314, “Discovery of Nanomolar Dengue and West Nile Virus Protease Inhibitors Containing a 4-Benzyloxyphenylglycine Residue” (J Med Chem, 2015).
